{"data": "Experimental data gathered from unrelated publications", "target": "Acetylcholinesterase (ACHE, Homo sapiens, UniProt P22303)", "effect on": "enzyme activity", "mode": "inhibitor"}
{"Compound": "CC(C)c1cc2c(c(O)c1O)[C@@]1(C(=O)O)CCCC(C)(C)[C@@H]1CC2", "IC50": "0.78 nM"}
{"Compound": "Cc1ccc(NC(=O)CSc2nnc(COc3ccc4ccccc4c3)n2-c2ccccc2)c(C)c1", "technique": "Ellman", "IC50": "697 nM"}
{"Compound": "COc1cc(-c2nc3ccccc3s2)cc2c1OCC(=O)N2CC(=O)N[C@@H](Cc1ccccc1)C(=O)O", "technique": "Ellman", "IC50": "> 247000 nM"}
{"Compound": "CCOc1ccc(NC(=O)CSc2nnc(COc3ccc4ccccc4c3)n2-c2ccccc2)cc1", "technique": "Ellman", "IC50": "815 nM"}
{"Compound": "CC(=O)c1c(C)c2cnc(Nc3ccc(C4CCN(CCS(C)(=O)=O)CC4)cn3)nc2n(C2CCCC2)c1=O", "IC50": "250 nM"}
{"Compound": "CC(C)c1cc2c(c(O)c1O)[C@@]13CCCC(C)(C)[C@@H]1[C@H](OC3=O)[C@H]2O", "IC50": "0.734 nM"}
{"Compound": "COc1cc(-c2nc3ccccc3s2)cc2c1OCC(=O)N2CC(=O)NCC(=O)O", "technique": "Ellman", "IC50": "> 299000 nM"}
{"Compound": "Cc1cc(C)cc(NC(=O)CSc2nnc(COc3ccc4ccccc4c3)n2-c2ccccc2)c1", "technique": "Ellman", "IC50": "1120 nM"}
{"Compound": "O=c1cc(CSc2ccc(N=Cc3cccc(Br)c3)cc2)occ1O", "technique": "Ellman", "IC50": "5580 nM"}
{"Compound": "Cc1ccc(NC(=O)CSc2nnc(COc3ccc4ccccc4c3)n2-c2ccccc2)cc1C", "technique": "Ellman", "IC50": "778 nM"}
{"Compound": "CC[C@@H](C)[C@H](NC(=O)CN1C(=O)COc2c(OC)cc(-c3nc4ccccc4s3)cc21)C(=O)O", "technique": "Ellman", "IC50": "> 265000 nM"}
{"Compound": "O=c1cc(CSc2ccc(N=Cc3ccc(Cl)cc3)cc2)occ1O", "technique": "Ellman", "IC50": "1330 nM"}
{"Compound": "CC[C@H](C)[C@@H](NC(=O)COc1c(NC(C)=O)cc(-c2nc3ccccc3s2)cc1OC)C(=O)O", "technique": "Ellman", "IC50": "> 264000 nM"}
{"Compound": "O=c1cc(CSc2ccc(N=Cc3cccc(Cl)c3)cc2)occ1O", "technique": "Ellman", "IC50": "13200 nM"}
{"Compound": "COc1cc(-c2nc3ccccc3s2)cc(NC(C)=O)c1OCC(=O)N[C@H](C(=O)O)C(C)C", "technique": "Ellman", "IC50": "> 271000 nM"}
{"Compound": "O=c1cc(CSc2ccc(N=Cc3ccc([N+](=O)[O-])cc3)cc2)occ1O", "technique": "Ellman", "IC50": "8380 nM"}
